Measured values from ChEMBL document CHEMBL1124392, “Potential antitumor agents. 57. 2-Phenylquinoline-8-carboxamides as "minimal" DNA-intercalating antitumor agents with in vivo solid tumor activity” (J Med Chem, 1989).
Activity calls are given as the source filed them. The calls are words filed in the database; no cut-off is given here.

Assays:
P388 [1] = test: Percentage increase in lifespan of mice treated at 100 mg/kg/day on days 1, 5, 9 after intravenous inoculation of P388 leukemia cells; assay type: functional, Mus musculus; conditions: for ILS at 100 mg/kg/day: Mus musculus, P388
[2] = tested on: Lewis lung carcinoma cell line; test: Percentage increase in lifespan of mice treated at 100 mg/kg/day on days 5, 9, 13 after intravenous up to the toxic dose levels tested; assay type: functional, organism-based; conditions: Mus musculus
In short: (§1)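 Mice were inoculated intravenously with 10^6 Lewis lung carcinoma cells. Drug was given ip in 30% v/v ethanol/water on days 5, 9 and 13. ILS is the percentage increase in lifespan at the optimal dose, with six animals per group.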

L1210 = test: Concentration to inhibit growth of murine leukemia cells in culture by 50%.; assay type: functional, cell-based; conditions: Mus musculus
In short: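 Murine L1210 leukemia cells were grown in culture with drug for 40 h. IC50 is the drug concentration, in nM, that inhibits growth by 50%.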

Nucleic Acid [3] = test: Binding constant to poly[d(A-T)] by ethidium bromide displacement; assay type: nucleic-acid assay
Nucleic Acid [4] = test: Binding constant to poly[d(G-C)] by ethidium bromide displacement; assay type: nucleic-acid assay
[5] = tested on: Lewis lung carcinoma cell line; test: Percentage increase in lifespan of mice treated at 65 mg/kg/day on days 5, 9, 13 after intravenous inoculation of lewis lung carcinoma cells; assay type: functional, Mus musculus
In short: (§2)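 Mice were given 10^6 Lewis lung carcinoma cells intravenously. Drug was dosed intraperitoneally on days 5, 9 and 13 as a solution in 0.1 mL of 30% v/v ethanol/water, with groups of six animals. Read-out was the percentage increase in lifespan of treated tumor-bearing mice.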

[6] = tested on: Lewis lung carcinoma cell line; test: Percentage increase in lifespan of mice treated at 100 mg/kg/day on days 5, 9, 13 after intravenous inoculation of lewis lung carcinoma cells; assay type: functional, Mus musculus; in short: as §2
P388 [7] = test: Percentage increase in lifespan of mice treated at 100 mg/kg/day on days 1, 5, 9 after intraperitoneal inoculation of P388 leukemia cells
[8] = pKa determined in aqueous solutions spectrophotometrically
[9] = tested on: Lewis lung carcinoma cell line; test: Percentage increase in lifespan of mice treated at 65 mg/kg/day on days 5, 9, 13 after intravenous up to the toxic dose levels tested; assay type: functional, organism-based; conditions: Mus musculus; in short: as §1
P388 [10] = test: Percentage increase in lifespan of mice treated at 65 mg/kg/day on days 1, 5, 9 after intraperitoneal up to the toxic dose levels tested; conditions: Mus musculus
P388 [11] = test: Percentage increase in lifespan of mice treated at 65 mg/kg/day on days 1, 5, 9 after […] up to the toxic dose levels tested; assay type: functional, organism-based; conditions: Mus musculus
In short: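 Mice were inoculated intraperitoneally with 10^6 P388 leukemia cells. Drug was given ip in 30% v/v ethanol/water on days 1, 5 and 9. ILS is the percentage increase in lifespan of treated over untreated tumor-bearing animals at the optimal dose, with six animals per group. Values above 20% count as significant, and long-term survivors were scored at 50 days.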

Nucleic Acid [12] = test: Binding constant for poly[d(G-C)] by ethidium bromide displacement; assay type: nucleic-acid assay
Nucleic Acid [13] = test: Binding constant for poly[d(A-T)] by ethidium bromide displacement; assay type: nucleic-acid assay
[14] = tested on: Lewis lung carcinoma cell line; test: Percentage increase in lifespan of mice treated at 150 mg/kg/day on days 5, 9, 13 after intravenous inoculation of lewis lung carcinoma cells; assay type: functional, Mus musculus; in short: as §2
P388 [15] = test: Percentage increase in lifespan of mice treated at 65 mg/kg/day on days 1, 5, 9 after intraperitoneal inoculation of P388 leukemia cells
P388 [16] = test: Percentage increase in lifespan of mice treated at 45 mg/kg/day on days 1, 5, 9 after intraperitoneal up to the toxic dose levels tested; conditions: Mus musculus
P388 [17] = test: Percentage increase in lifespan of mice treated at 225 mg/kg/day on days 1, 5, 9 after intraperitoneal inoculation of P388 leukemia cells
P388 [18] = test: Percentage increase in lifespan of mice treated at 100 mg/kg/day on days 1, 5, 9 after intraperitoneal up to the toxic dose levels tested; conditions: Mus musculus
P388 [19] = test: Percentage increase in lifespan of mice treated at 150 mg/kg/day on days 1, 5, 9 after intraperitoneal up to the toxic dose levels tested; conditions: Mus musculus

SMILES | ILS [2] | IC50 (L1210) | Log K (Nucleic Acid [3]) | Log K (Nucleic Acid [4]) | ILS (P388 [7]) | other results
CN(C)CCCNC(=O)c1cccc2ccc(-c3ccccc3)nc12 | inactive | 1140 nM | 5.9 | 5.62 |  | ILS at 100 mg/kg/day (P388 [1]): 71%
CN(C)CCNC(=O)c1cccc2ccc(-c3ccc([N+](=O)[O-])cc3)nc12 |  | 290 nM | 6.28 | 6.13 |  | ILS (P388 [1]): 58; ILS [5]: 85
CN(C)CCNC(=O)c1cccc2ccc(-c3cccnc3)nc12 |  | 840 nM | 5.81 | 6.09 | 58 | ILS [6]: 55
CN(C)CCNC(=O)c1cccc2ccc(-c3ccc(Cl)cc3)nc12 |  | 1170 nM | 6.08 | 5.99 | 52 | ILS [5]: 45; pKa [8]: 2.42
O=C(NCCNCCO)c1cccc2ccc(-c3ccccc3)nc12 |  | 36 nM | 6.22 | 6.31 |  | ILS [9]: inactive; ILS (P388 [10]): inactive
CC(=O)Nc1ccc(-c2ccc3cccc(C(=O)NCCN(C)C)c3n2)cc1 |  | 600 nM |  |  |  | ILS (P388 [11]): inactive; Log K (Nucleic Acid [12]): 7.07; Log K (Nucleic Acid [13]): 6.49
CN(C)CCNC(=O)c1cccc2ccc(-c3ccc(I)cc3)nc12 | inactive | 400 nM | 6.8 | 6.87 | 48 | 
CN(C)CCNC(=O)c1cccc2ccc(-c3ccccc3)nc12 |  |  | 5.98 | 5.92 |  | ILS at 100 mg/kg/day (P388 [1]): 91%; ILS at 100 mg/kg/day ([6]; Mus musculus, Lewis lung carcinoma): 70%
CN(C)CCCCNC(=O)c1cccc2ccc(-c3ccccc3)nc12 |  | 680 nM | 6.19 | 5.89 | 93 | 
O=C(NCCN1CCOCC1)c1cccc2ccc(-c3ccccc3)nc12 |  | 44 nM | 6.12 | 5.61 |  | ILS (P388 [10]): inactive
CN(C)CCNC(=O)c1cccc2ccc(-c3ccc(F)cc3)nc12 | inactive | 730 nM | 6.74 | 6.66 | 24 | 
CN(C)CCNC(=O)c1cccc2ccc(-c3ccc(N)cc3)nc12 |  | 200 nM | 6.42 | 6.96 | 28 | ILS [14]: 59
COc1ccc(-c2ccc3cccc(C(=O)NCCN(C)C)c3n2)cc1 | inactive | 1290 nM | 6.4 | 6.27 |  | ILS (P388 [1]): 42; pKa [8]: 3.28
CN(C)CCCCCNC(=O)c1cccc2ccc(-c3ccccc3)nc12 | inactive | 1300 nM | 5.9 | 5.73 |  | ILS (P388 [11]): inactive
CN(C)CCNC(=O)c1cccc2ccc(-c3ccc(Br)cc3)nc12 | inactive | 600 nM | 6.63 | 6.68 | 72 | 
CN(C)CCNC(=O)c1cccc2ccc(-c3ccccn3)nc12 |  | 1640 nM | 5.82 | 5.85 |  | ILS (P388 [1]): 73; ILS [6]: 84
CN(C)CCNC(=O)c1cccc2ccc(-c3cccc(Cl)c3)nc12 |  | 1200 nM | 6.05 | 6.47 |  | ILS (P388 [15]): 40; ILS [9]: inactive
CN(C)CCNC(=O)c1cccc2ccc(-c3ccc(NS(C)(=O)=O)cc3)nc12 |  | 1330 nM | 6.04 | 6.22 |  | ILS (P388 [16]): inactive
CN(C)CCNC(=O)c1cccc2ccc(-c3ccncc3)nc12 |  | 170 nM | 5.82 | 6.32 |  | ILS [5]: 191
COc1cccc(-c2ccc3cccc(C(=O)NCCN(C)C)c3n2)c1 |  | 860 nM | 6.3 | 6.41 |  | ILS (P388 [17]): 46
CN(C)CCNC(=O)c1cccc2ccc(-c3ccc(C(F)(F)F)cc3)nc12 | inactive | 2100 nM | 6.64 | 6.72 |  | ILS (P388 [18]): inactive
Br.Br.CN(C)CCNC(=O)c1cccc2ccc(-c3ccc(O)cc3)nc12 | inactive | 1280 nM | 6.3 | 6.48 |  | ILS (P388 [1]): 22
CN(C)CCNC(=O)c1cccc2ccc(-c3ccc(S(C)(=O)=O)cc3)nc12 | inactive | 5800 nM | 5.68 |  | 29 | 
CN(C)CCNC(=O)c1cccc2ccc(-c3ccc4ccccc4c3)nc12 |  | 860 nM | 7 | 7.35 |  | ILS (P388 [19]): inactive
CN(C)CCNC(=O)c1cccc2ccc(-c3ccc(-c4ccccc4)cc3)nc12 |  | 1290 nM | 6.88 | 6.96 |  | ILS (P388 [19]): inactive
CN(C)CCNC(=O)c1cccc2ccc(-c3ccccc3Cl)nc12 |  | 8100 nM | 5.32 | 5.12 |  | ILS (P388 [11]): inactive
